One block for each compound: values may come before it.
Legend:
Sus scrofa [1] = test: Bioavailability in Gottingen mini pig at 2 nmol/kg, sc; format: ADME, organism-based; settings: in vivo
Outline: (§1)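 Göttingen mini-pigs received a single i.v. or s.c. dose, sized to individual body weight. Twelve blood samples were taken up to 288 h into ice-cooled EDTA tubes, then centrifuged at 4 °C. Plasma was frozen until GLP-1 analogue was measured by ELISA or LC/MS. Cl, Vz, T1/2, Tmax, MRT and F came from noncompartmental analysis.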

Sus scrofa [2] = test: Clearance in Gottingen mini pig at 2 nmol/kg, iv; format: ADME, organism-based; settings: in vivo; outline: as §1
Sus scrofa [3] = test: Tmax in Gottingen mini pig at 2 nmol/kg, sc; format: ADME, organism-based; settings: in vivo; outline: as §1
Sus scrofa [4] = test: Mean residence time in Gottingen mini pig at 2 nmol/kg, sc; format: ADME, organism-based; settings: in vivo; outline: as §1
Sus scrofa [5] = test: Half life in Gottingen mini pig at 2 nmol/kg, iv; format: ADME, organism-based; settings: in vivo; outline: as §1
Mus musculus [6] = test: Antihyperglycaemic activity in sc dosed db/db mouse assessed as reduction of blood glucose level up to 48 hrs by glucose oxidase method; format: functional, organism-based
Outline: (§2)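 Male db/db mice (10–12 weeks old, blood glucose above 10 mM), group-housed, fed chow and acidified water ad libitum. Doses of 0.3–100 nmol/kg were given s.c. at 6 mL/kg in 50 mM phosphate with 0.05% Tween 80, pH 8. Tail-tip capillary blood glucose was measured by glucose oxidase at 0, 1, 2, 3, 6, 24 and 48 h. […] Values are mean ± SEM.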

Homo sapiens = organism: Homo sapiens; test: Half life in human; format: ADME, organism-based; settings: in vivo
Sus scrofa [7] = test: Apparent volume of distribution in Gottingen mini pig at 2 nmol/kg, iv; format: ADME, organism-based; settings: in vivo; outline: as §1
[8] = Clearance in Gottingen mini pig at 0.5 nmol/kg, iv; format: ADME, organism-based, Sus scrofa; settings: Gottingen minipig, in vivo; outline: as §1
[9] = Bioavailability in Gottingen mini pig at 1 nmol/kg, sc; format: ADME, organism-based, Sus scrofa; settings: Gottingen minipig, in vivo; outline: as §1
[10] = Apparent volume of distribution in Gottingen mini pig at 0.5 nmol/kg, iv; format: ADME, organism-based, Sus scrofa; settings: Gottingen minipig, in vivo, read-out: Vz; outline: as §1
[11] = Mean residence time in Gottingen mini pig at 1 nmol/kg, sc; format: ADME, organism-based, Sus scrofa; settings: Gottingen minipig, in vivo; outline: as §1
[12] = Half life in Gottingen mini pig at 0.5 nmol/kg, iv; format: ADME, organism-based, Sus scrofa; settings: Gottingen minipig, in vivo; outline: as §1
[13] = biological target: T1, Glucagon-like peptide 1 receptor (Homo sapiens, UniProt P43220); test: Displacement of [125I]-GLP1 from human GLP1 receptor expressed in BHK cells after 2 hrs in absence of human serum albumin; format: cell-based
T1 sequence (P43220 whole entry): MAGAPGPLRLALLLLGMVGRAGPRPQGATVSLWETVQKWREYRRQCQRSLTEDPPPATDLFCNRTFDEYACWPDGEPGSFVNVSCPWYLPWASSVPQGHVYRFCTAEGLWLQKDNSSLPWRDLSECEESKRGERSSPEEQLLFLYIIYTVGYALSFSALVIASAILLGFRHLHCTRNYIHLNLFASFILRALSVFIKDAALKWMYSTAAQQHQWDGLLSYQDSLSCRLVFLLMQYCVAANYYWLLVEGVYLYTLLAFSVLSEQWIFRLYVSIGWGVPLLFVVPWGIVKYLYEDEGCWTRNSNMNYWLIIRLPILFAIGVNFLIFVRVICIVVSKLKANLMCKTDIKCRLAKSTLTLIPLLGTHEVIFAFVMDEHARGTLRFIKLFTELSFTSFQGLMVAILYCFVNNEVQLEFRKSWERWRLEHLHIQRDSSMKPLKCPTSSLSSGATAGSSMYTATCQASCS

[14] = biological target: T1, Glucagon-like peptide 1 receptor; test: Displacement of [125I]-GLP1 from human GLP1 receptor expressed in BHK cells after 2 hrs in presence of 2% human serum albumin; format: cell-based
[15] = biological target: T1, Glucagon-like peptide 1 receptor; test: Agonist activity at human GLP1 receptor expressed in BHK cells after 3 hrs by CRE firefly luciferase reporter gene assay in absence of human serum albumin; format: functional, cell-based
Mus musculus [16] = test: Antihyperglycaemic activity in sc dosed db/db mouse assessed as reduction of blood glucose level by glucose oxidase method; format: functional, organism-based; outline: as §2
Mus musculus [17] = test: Antiobesity activity in sc dosed db/db mouse assessed as reduction of body weight; format: functional, organism-based

Compound: CC[C@H](C)[C@H](NC(=O)[C@H](Cc1ccccc1)NC(=O)[C@H](CCC(=O)O)NC(=O)[C@H](CCCCNC(=O)COCCOCCNC(=O)COCCOCCNC(=O)CC[C@H](NC(=O)CCCCCCCCCCCCCCC(=O)O)C(=O)O)NC(=O)[C@H](C)NC(=O)[C@H](C)NC(=O)[C@H](CCC(N)=O)NC(=O)CNC(=O)[C@H](CCC(=O)O)NC(=O)[C@H](CC(C)C)NC(=O)[C@H](Cc1ccc(O)cc1)NC(=O)[C@H](CO)NC(=O)[C@H](CO)NC(=O)[C@@H](NC(=O)[C@H](CC(=O)O)NC(=O)[C@H](CO)NC(=O)[C@@H](NC(=O)[C@H](Cc1ccccc1)NC(=O)[C@@H](NC(=O)CNC(=O)[C@H](CCC(=O)O)NC(=O)C(C)(C)NC(=O)[C@@H](N)Cc1c[nH]cn1)[C@@H](C)O)[C@@H](C)O)C(C)C)C(=O)N[C@@H](C)C(=O)N[C@@H](Cc1c[nH]c2ccccc12)C(=O)N[C@@H](CC(C)C)C(=O)N[C@H](C(=O)N[C@@H](CCCNC(=N)N)C(=O)NCC(=O)N[C@@H](CCCNC(=N)N)C(=O)NCC(=O)O)C(C)C
IC50 [13]: 0.94 nM
IC50 [14]: 20.5 nM
EC50 [15]: 0.0086 nM

Compound: CC[C@H](C)[C@H](NC(=O)[C@H](Cc1ccccc1)NC(=O)[C@H](CCC(=O)O)NC(=O)[C@H](CCCCN)NC(=O)[C@H](C)NC(=O)[C@H](C)NC(=O)[C@H](CCC(N)=O)NC(=O)CNC(=O)[C@H](CCC(=O)O)NC(=O)[C@H](CC(C)C)NC(=O)[C@H](Cc1ccc(O)cc1)NC(=O)[C@H](CO)NC(=O)[C@H](CO)NC(=O)[C@H](CCCCNC(=O)COCCOCCNC(=O)COCCOCCNC(=O)CC[C@H](NC(=O)CCCCCCCCCCCCCCCCC(=O)O)C(=O)O)NC(=O)[C@H](CC(=O)O)NC(=O)[C@H](CO)NC(=O)[C@@H](NC(=O)[C@H](Cc1ccccc1)NC(=O)[C@@H](NC(=O)CNC(=O)[C@H](CCC(=O)O)NC(=O)C(C)(C)NC(=O)[C@@H](N)Cc1c[nH]cn1)[C@@H](C)O)[C@@H](C)O)C(=O)N[C@@H](C)C(=O)N[C@@H](Cc1c[nH]c2ccccc12)C(=O)N[C@@H](CC(C)C)C(=O)N[C@H](C(=O)N[C@@H](CCCCN)C(=O)NCC(=O)N[C@@H](CCCNC(=N)N)C(=O)NCC(=O)O)C(C)C
IC50 [13]: 0.5 nM
IC50 [14]: 25.5 nM
EC50 [15]: 0.0099 nM

Compound: SEMAGLUTIDE [listing 2 of 2 here]
Activity (Mus musculus [16]): Dose-dependent effect
Activity (Mus musculus [17]): Dose-dependent effect

Compound: CC[C@H](C)[C@H](NC(=O)[C@H](Cc1ccccc1)NC(=O)[C@H](CCC(=O)O)NC(=O)[C@H](CCCCN)NC(=O)[C@H](C)NC(=O)[C@H](C)NC(=O)[C@H](CCC(N)=O)NC(=O)[C@H](CCCCNC(=O)COCCOCCNC(=O)COCCOCCNC(=O)CC[C@H](NC(=O)CCCCCCCCCCCCCCCCC(=O)O)C(=O)O)NC(=O)[C@H](CCC(=O)O)NC(=O)[C@H](CC(C)C)NC(=O)[C@H](Cc1ccc(O)cc1)NC(=O)[C@H](CO)NC(=O)[C@H](CO)NC(=O)[C@@H](NC(=O)[C@H](CC(=O)O)NC(=O)[C@H](CO)NC(=O)[C@@H](NC(=O)[C@H](Cc1ccccc1)NC(=O)[C@@H](NC(=O)CNC(=O)[C@H](CCC(=O)O)NC(=O)C(C)(C)NC(=O)[C@@H](N)Cc1c[nH]cn1)[C@@H](C)O)[C@@H](C)O)C(C)C)C(=O)N[C@@H](C)C(=O)N[C@@H](Cc1c[nH]c2ccccc12)C(=O)N[C@@H](CC(C)C)C(=O)N[C@H](C(=O)N[C@@H](CCCCN)C(=O)NCC(=O)N[C@@H](CCCNC(=N)N)C(=O)NCC(=O)O)C(C)C
IC50 [13]: 0.06 nM
IC50 [14]: 17.7 nM
EC50 [15]: 0.0027 nM

Compound: CC[C@H](C)[C@H](NC(=O)[C@H](Cc1ccccc1)NC(=O)[C@H](CCC(=O)O)NC(=O)[C@H](CCCCNC(=O)COCCOCCNC(=O)COCCOCCNC(=O)CCCCCCCCCCCCCCC(=O)O)NC(=O)[C@H](C)NC(=O)[C@H](C)NC(=O)[C@H](CCC(N)=O)NC(=O)CNC(=O)[C@H](CCC(=O)O)NC(=O)[C@H](CC(C)C)NC(=O)[C@H](Cc1ccc(O)cc1)NC(=O)[C@H](CO)NC(=O)[C@H](CO)NC(=O)[C@@H](NC(=O)[C@H](CC(=O)O)NC(=O)[C@H](CO)NC(=O)[C@@H](NC(=O)[C@H](Cc1ccccc1)NC(=O)[C@@H](NC(=O)CNC(=O)[C@H](CCC(=O)O)NC(=O)C(C)(C)NC(=O)[C@@H](N)Cc1c[nH]cn1)[C@@H](C)O)[C@@H](C)O)C(C)C)C(=O)N[C@@H](C)C(=O)N[C@@H](Cc1c[nH]c2ccccc12)C(=O)N[C@@H](CC(C)C)C(=O)N[C@H](C(=O)N[C@@H](CCCNC(=N)N)C(=O)NCC(=O)N[C@@H](CCCNC(=N)N)C(=O)NCC(=O)O)C(C)C
IC50 [13]: 3.25 nM
IC50 [14]: 12.8 nM
EC50 [15]: 0.166 nM

The next lines start with the values.

F (Sus scrofa [1]): 94%
CL (Sus scrofa [2]): 1.6 mL/h/kg
Tmax (Sus scrofa [3]): 12 h
MRT (Sus scrofa [4]): 63.6 h
t1/2 (Sus scrofa [5]): 46.1 h
EC50 (Mus musculus [6]): < 2 nmol/kg
t1/2 (Homo sapiens): 165 h
Vz (Sus scrofa [7]): 0.1019 L/kg
Compound: SEMAGLUTIDE [listing 1 of 2 here]

clearance [8]: 3.8 mL/h/kg
bioavailability [9]: 66%
Vd [10]: 0.0674 L/kg
MRT [11]: 23 h
half-life [12]: 12.4 h
Compound: CCCCCCCCCCCCCCCC(=O)N[C@@H](CCC(=O)NCCCC[C@H](NC(=O)[C@H](C)NC(=O)[C@H](C)NC(=O)[C@H](CCC(N)=O)NC(=O)CNC(=O)[C@H](CCC(=O)O)NC(=O)[C@H](CC(C)C)NC(=O)[C@H](Cc1ccc(O)cc1)NC(=O)[C@H](CO)NC(=O)[C@H](CO)NC(=O)[C@@H](NC(=O)[C@H](CC(=O)O)NC(=O)[C@H](CO)NC(=O)[C@@H](NC(=O)[C@H](Cc1ccccc1)NC(=O)[C@@H](NC(=O)CNC(=O)[C@H](CCC(=O)O)NC(=O)[C@H](C)NC(=O)[C@@H](N)Cc1cnc[nH]1)[C@@H](C)O)[C@@H](C)O)C(C)C)C(=O)N[C@@H](CCC(=O)O)C(=O)N[C@@H](Cc1ccccc1)C(=O)N[C@H](C(=O)N[C@@H](C)C(=O)N[C@@H](Cc1c[nH]c2ccccc12)C(=O)N[C@@H](CC(C)C)C(=O)N[C@H](C(=O)N[C@@H](CCCNC(=N)N)C(=O)NCC(=O)N[C@@H](CCCNC(=N)N)C(=O)NCC(=O)O)C(C)C)[C@@H](C)CC)C(=O)O [LIRAGLUTIDE]

IC50 [13]: 0.04 nM
IC50 [14]: 1.99 nM
EC50 [15]: 0.0032 nM
Compound: CCCCCCCCCCCCCCCCCC(=O)N[C@@H](CCC(=O)NCCOCCOCC(=O)NCCOCCOCC(=O)NCCCC[C@H](NC(=O)[C@H](C)NC(=O)[C@H](C)NC(=O)[C@H](CCC(N)=O)NC(=O)CNC(=O)[C@H](CCC(=O)O)NC(=O)[C@H](CC(C)C)NC(=O)[C@H](Cc1ccc(O)cc1)NC(=O)[C@H](CO)NC(=O)[C@H](CO)NC(=O)[C@@H](NC(=O)[C@H](CC(=O)O)NC(=O)[C@H](CO)NC(=O)[C@@H](NC(=O)[C@H](Cc1ccccc1)NC(=O)[C@@H](NC(=O)CNC(=O)[C@H](CCC(=O)O)NC(=O)C(C)(C)NC(=O)[C@@H](N)Cc1c[nH]cn1)[C@@H](C)O)[C@@H](C)O)C(C)C)C(=O)N[C@@H](CCC(=O)O)C(=O)N[C@@H](Cc1ccccc1)C(=O)N[C@H](C(=O)N[C@@H](C)C(=O)N[C@@H](Cc1c[nH]c2ccccc12)C(=O)N[C@@H](CC(C)C)C(=O)N[C@H](C(=O)N[C@@H](CCCNC(=N)N)C(=O)NCC(=O)N[C@@H](CCCNC(=N)N)C(=O)NCC(=O)O)C(C)C)[C@@H](C)CC)C(=O)O

IC50 [13]: 2.65 nM
IC50 [14]: 8.87 nM
EC50 [15]: 0.0157 nM
Compound: CC[C@H](C)[C@H](NC(=O)[C@H](Cc1ccccc1)NC(=O)[C@H](CCC(=O)O)NC(=O)[C@H](CCCCNC(=O)COCCOCCNC(=O)COCCOCCNC(=O)CC[C@H](NC(=O)CCCCCCCCCCCCC(=O)O)C(=O)O)NC(=O)[C@H](C)NC(=O)[C@H](C)NC(=O)[C@H](CCC(N)=O)NC(=O)CNC(=O)[C@H](CCC(=O)O)NC(=O)[C@H](CC(C)C)NC(=O)[C@H](Cc1ccc(O)cc1)NC(=O)[C@H](CO)NC(=O)[C@H](CO)NC(=O)[C@@H](NC(=O)[C@H](CC(=O)O)NC(=O)[C@H](CO)NC(=O)[C@@H](NC(=O)[C@H](Cc1ccccc1)NC(=O)[C@@H](NC(=O)CNC(=O)[C@H](CCC(=O)O)NC(=O)C(C)(C)NC(=O)[C@@H](N)Cc1c[nH]cn1)[C@@H](C)O)[C@@H](C)O)C(C)C)C(=O)N[C@@H](C)C(=O)N[C@@H](Cc1c[nH]c2ccccc12)C(=O)N[C@@H](CC(C)C)C(=O)N[C@H](C(=O)N[C@@H](CCCNC(=N)N)C(=O)NCC(=O)N[C@@H](CCCNC(=N)N)C(=O)NCC(=O)O)C(C)C

Source: ChEMBL document CHEMBL3616405 (J Med Chem, 2015)
